The target in data set [1] is eIF4A1 (Homo sapiens, UniProt P60842). In words: Fluorescence polarization. Type of data set: binding. Conditions: for rank in screen for enhancing eIF4A1:poly r(AG)8 RNA binding: 10 µM rocaglate, >200 rocaglates of BU-CMD collection. (Fluorescence polarisation rises when a labelled molecule tumbles more slowly, as on binding a larger partner.)
For data set [2], the system named is eIF4A1^em1JP cells.
Data set [3] has as its system myr-Akt/Eµ-Myc lymphomas. Put plainly: Lymphoma chemosensitization study. The data set is classed as in vivo, mice. Conditions: CMLD012612 0.2 mg/kg IP daily for 5 days + doxorubicin 10 mg/kg on day 2.
For data set [4], the system named is liver polysomes. Put plainly: Liver polysome profiling after intraperitoneal delivery. Type of data set: in vivo, mice. The conditions noted are these: 3 h after intraperitoneal injection; 0.5 mg/kg CMLD012612, 0.2 mg/kg CR-1–31-B.
Data set [5] concerns NIH/3T3 cells. In words: Sulforhodamine B. The data set is classed as cell-based. Conditions: read-out: IC50 cytotoxicity against NIH/3T3 cells; 4 day compound exposure.
Data set [6] relates to HEK293 cells. Put plainly: [35S]-methionine labeling. Type of data set: cell-based. The conditions noted are these: 1 h compound exposure; compared with CR-1–31-B and CMLD012073.
For data set [7], the system named is cap-dependent translation (FF). Put plainly: In vitro translation assay in Krebs-2 extracts. Type of data set: biochemical. The conditions noted are these: Krebs-2 extracts programmed with mRNA. An outline of the steps:
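Reporter mRNA added at 10 ng/µL final. Incubated with or without compound 60 min at 30 °C; firefly luciferase read. IC50 from 3–5 independent experiments (6 concentration points), nonlinear regression fit.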

In data set [8] the test system is 80S ribosome assembly on (AG)10-FF/HCV/Ren mRNA. Put plainly: Ribosome binding. The data set is classed as biochemical, rabbit. Conditions: 500 nM compound, 100 nM eIF4A1, RRL, 600 µM cycloheximide. An outline of the steps: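 32P-labeled (AG)10-FF/HCV/Ren mRNA preincubated with 100 nM eIF4A1 and 500 nM compound for 10 min at RT. Then added to rabbit reticulocyte lysate with 600 µM cycloheximide and incubated 10 min at 30 °C. Lysate sedimented on 10–30% glycerol gradients (SW40, 39,000 rpm, 3.5 h, 4 °C). Fractions collected and radioactivity measured by scintillation counting.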

In data set [9] the target is eIF4A2 (Homo sapiens, UniProt Q14240). In words: Fluorescence polarization. The data set is classed as binding. The conditions noted are these: 10 µM CR-1–31-B, 10 nM FAM poly r(AG)8, 30 min RT. The procedure, abridged:
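His6-eIF4A2 expressed in E. coli BL21(DE3), purified by Ni-NTA then Q-Sepharose. Varied eIF4A2 concentrations mixed with 10 nM FAM-poly r(AG)8, plus DMSO vehicle or test compound. Equilibrated 30 min at RT, then polarization read. Change in FP expressed relative to DMSO control; n = 3 ± SEM.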

Chain of eIF4A1 (P60842 whole entry, species assumed): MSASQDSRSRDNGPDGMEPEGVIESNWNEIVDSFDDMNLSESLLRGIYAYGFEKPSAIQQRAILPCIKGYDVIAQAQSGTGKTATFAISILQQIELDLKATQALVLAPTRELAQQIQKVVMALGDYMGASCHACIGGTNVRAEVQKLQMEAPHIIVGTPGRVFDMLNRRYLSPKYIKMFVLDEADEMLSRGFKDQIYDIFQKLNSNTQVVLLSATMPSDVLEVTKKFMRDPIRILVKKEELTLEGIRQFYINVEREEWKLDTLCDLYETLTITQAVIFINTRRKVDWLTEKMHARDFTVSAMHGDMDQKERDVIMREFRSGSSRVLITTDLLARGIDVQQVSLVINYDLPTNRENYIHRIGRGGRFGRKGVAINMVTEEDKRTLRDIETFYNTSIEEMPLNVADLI
Chain of eIF4A2 (Q14240 whole entry, species assumed): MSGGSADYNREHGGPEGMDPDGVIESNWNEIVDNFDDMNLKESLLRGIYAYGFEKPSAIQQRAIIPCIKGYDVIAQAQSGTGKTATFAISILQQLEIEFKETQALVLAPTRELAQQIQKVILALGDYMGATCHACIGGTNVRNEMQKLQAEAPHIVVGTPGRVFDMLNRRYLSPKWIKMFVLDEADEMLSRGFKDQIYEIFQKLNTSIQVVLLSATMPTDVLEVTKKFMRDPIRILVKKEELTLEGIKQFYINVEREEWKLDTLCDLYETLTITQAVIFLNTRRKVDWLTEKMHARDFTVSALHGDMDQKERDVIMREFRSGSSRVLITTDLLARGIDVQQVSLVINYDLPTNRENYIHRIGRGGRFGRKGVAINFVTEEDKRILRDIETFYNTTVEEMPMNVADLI

On to `CONC(=O)[C@H]1[C@@H](O)[C@@]2(O)c3c(OC)cc(OC)cc3O[C@@]2(c2ccc(Br)cc2)[C@@H]1c1ccccc1` [SDS-1–0-21], for which the “rank in screen for enhancing eIF4A1:poly r(AG)8 RNA binding” value (from here on “rank in screen”) in data set [1] was “ranked highly”.

Take `COc1ccc([C@@]23Oc4cc(OC)cc(OC)c4[C@@]24N=C(C)N[C@@]4(O)[C@H](C(=O)N(C)OC)[C@H]3c2ccccc2)cc1` [CMLD012612]: in [2], the “cytotoxicity in eIF4A1^em1JP cells versus NIH/3T3” value is on record as “significantly blunted”. Further, the “resistance of eIF4A^em1jp cells relative to parental NIH/3T3 cells” value in data set [2] (4 day compound exposure) is recorded as “at least 10 fold”. In data set [3], the “duration of complete tumor loss (tumor-free survival)” value lay within 15 to 16 days and the synergy with doxorubicin result is “effectively synergized”. Further, in data set [4], the “suppression of liver polysomes” value is given as “effectively suppressed liver polysomes”. Moreover, the IC50 in data set [5] was ~2 nM. In addition, the “inhibition of cellular translation (35S-methionine incorporation)” value in data set [6] was “surpasses those of our previous lead compounds”.

As to `COC(=O)[C@@H]1[C@@H](c2ccccc2)[C@]2(c3ccc(OC)cc3)Oc3cc(OC)cc(OC)c3[C@@]23N=C(C)N[C@@]13O` [CMLD012073], in data set [1], the “rank in screen” value is reported as “Among the most potent”. Moreover, in data set [7], the “potency at inhibiting cap-dependent translation (FF) relative to CR-1–31-B” value is ~ 3 fold. For the same compound, the “assembly of the 80S ribosome on the mRNA” value in [8] was “inhibited assembly of the 80S ribosome”. The IC50 in data set [5] was 10 nM.

Turning to `COC(=O)[C@@H]1[C@@H](c2ccccc2)[C@]2(c3ccc(OC)cc3)Oc3cc(OC)cc(OC)c3[C@@]23N=C(C2CC2)N[C@@]13O` [CMLD012072], the “rank in screen” value in [1] is “Among the most potent”.

With `CONC(=O)[C@H]1[C@@H](O)[C@@]2(O)c3c(OC)cc(OC)cc3O[C@@]2(c2ccc(OC)cc2)[C@@H]1c1ccccc1` [CR-1–31-B], in data set [4], the “suppression of liver polysomes” value is recorded as “effectively suppressed liver polysomes”. Moreover, in [1] (500 nM eIF4A1, 30 min, change in FP vs vehicle), the “stimulation of eIF4A1 binding to poly rA(GAA)5” value was “preferentially stimulated”. For the same compound, the “binding activity of eIF4A1 to poly r(AG)8” value in data set [1] (10 µM CR-1–31-B, 10 nM FAM poly r(AG)8, 30 min RT) is “enhanced”. In data set [1], the “rank in screen” value is “ranked highly”. Moreover, the “assembly of the 80S ribosome on the mRNA” value in data set [8] is given as “inhibited assembly of the 80S ribosome”. Further, the “binding activity of eIF4A2 to poly r(AG)8” value in data set [9] is on record as “enhanced”. Besides, in [5], the IC50 is ~8.5 nM.

On to `COc1ccc([C@@]23Oc4cc(OC)cc(OC)c4[C@@]24NC(C)=NC4=C(C=O)[C@H]3c2ccccc2)cc1` [CMLD012607], for which, in data set [5], the IC50 amounted to 454 nM.

The values are drawn from article PMC6874763 (Cell chemical biology, 2019).
